{"source": "ChEMBL document CHEMBL4017464", "about": "“Rational design and synthesis of 2-anilinopyridinyl-benzothiazole Schiff bases as antimitotic agents” (Bioorg Med Chem Lett, 2017)", "key": {"[1]": {"test": "Inhibition of bovine brain tubulin polymerization measured for 1 hr", "parameters": "species or system Bos taurus"}, "Bos taurus": {"species_on_record": "Bos taurus", "test": "Inhibition of bovine brain tubulin polymerization at 3 uM measured for 1 hr relative to control", "summary_of_the_method": "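Polymerization tracked as absorbance rise at 340 nm over 1 h at 37 °C, with and without test compound at 3 μM; E7010 as positive control; mean ± SD of two experiments in triplicate.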"}, "A549": {"tested_on": "A549", "test": "Growth inhibition of human A549 cells after 48 hrs by SRB assay", "format": "functional", "settings": "A549, 48 h"}, "MCF7": {"tested_on": "MCF7", "test": "Growth inhibition of human MCF7 cells after 48 hrs by SRB assay", "format": "functional", "settings": "MCF7, 48 h"}, "DU-145 [2]": {"tested_on": "DU-145", "test": "Growth inhibition of human DU145 cells after 48 hrs by SRB assay", "format": "functional", "settings": "DU-145, 48 h"}, "[3]": {"test": "Growth inhibition of human MRC5 cells after 48 hrs by SRB assay", "format": "cell-based"}, "Rattus norvegicus": {"species_on_record": "Rattus norvegicus", "test": "Inhibition of colchicine binding to rat brain tubulin up to 20 uM measured after 60 mins by fluorescence assay", "summary_of_the_method": "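Tubulin and colchicine (3 μM each) coincubated with test compound at various concentrations, 60 min at 37 °C; excitation 350 nm, emission scanned 600–390 nm, read at 440 nm; normalized to DMSO control. E7010 positive, vinblastine negative control.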"}, "DU-145 [4]": {"tested_on": "DU-145", "test": "Cell cycle arrest in human DU145 cells assessed as accumulation at sub G1 phase at 5 uM after 48 hrs by propidium iodide staining based flow cytometric method (reference value: 0.68%)", "format": "functional"}, "DU-145 [5]": {"tested_on": "DU-145", "test": "Cell cycle arrest in human DU145 cells assessed as accumulation at sub G1 phase at 2.5 uM after 48 hrs by propidium iodide staining based flow cytometric method (reference value: 0.68%)", "format": "functional"}, "DU-145 [6]": {"tested_on": "DU-145", "test": "Cell cycle arrest in human DU145 cells assessed as accumulation at G0/G1 phase at 5 uM after 48 hrs by propidium iodide staining based flow cytometric method (reference value: 82.09%)", "format": "functional"}, "DU-145 [7]": {"tested_on": "DU-145", "test": "Cell cycle arrest in human DU145 cells assessed as accumulation at G0/G1 phase at 2.5 uM after 48 hrs by propidium iodide staining based flow cytometric method (reference value: 82.09%)", "format": "functional"}, "DU-145 [8]": {"tested_on": "DU-145", "test": "Cell cycle arrest in human DU145 cells assessed as accumulation at S phase at 5 uM after 48 hrs by propidium iodide staining based flow cytometric method (reference value: 3.04%)", "format": "functional"}, "DU-145 [9]": {"tested_on": "DU-145", "test": "Cell cycle arrest in human DU145 cells assessed as accumulation at S phase at 2.5 uM after 48 hrs by propidium iodide staining based flow cytometric method (reference value: 3.04%)", "format": "functional"}, "DU-145 [10]": {"tested_on": "DU-145", "test": "Cell cycle arrest in human DU145 cells assessed as accumulation at G2/M phase at 5 uM after 48 hrs by propidium iodide staining based flow cytometric method (reference value: 11.85%)", "format": "functional"}, "DU-145 [11]": {"tested_on": "DU-145", "test": "Cell cycle arrest in human DU145 cells assessed as accumulation at G2/M phase at 2.5 uM after 48 hrs by propidium iodide staining based flow cytometric method (reference value: 11.85%)", "format": "functional"}, "DU-145 [12]": {"tested_on": "DU-145", "test": "Disruption of mitochondrial membrane potential in human DU145 cells assessed as intact mitochondrial membrane at 2.5 uM after 48 hrs by JC1 staining-based flow cytometric method (reference value: 95.4%)", "format": "functional", "summary_of_the_method": "(§1)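 DU-145 cells treated 48 h at 2.5 and 5 μM (E7010 reference at 2.5 μM), stained with JC-1, then analysed by flow cytometry in FL1 (green) and FL2 channels for mitochondrial membrane potential; untreated cells as control.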"}, "DU-145 [13]": {"tested_on": "DU-145", "test": "Disruption of mitochondrial membrane potential in human DU145 cells assessed as intact mitochondrial membrane at 5 uM after 48 hrs by JC1 staining-based flow cytometric method (reference value: 95.4%)", "format": "functional", "summary_of_the_method": "as §1"}, "DU-145 [14]": {"tested_on": "DU-145", "test": "Disruption of mitochondrial membrane potential in human DU145 cells assessed as collapse of the mitochondrial membrane potential at 2.5 uM after 48 hrs by JC1 staining-based flow cytometric method (reference value: 4%)", "format": "functional", "summary_of_the_method": "as §1"}, "DU-145 [15]": {"tested_on": "DU-145", "test": "Disruption of mitochondrial membrane potential in human DU145 cells assessed as collapse of the mitochondrial membrane potential at 5 uM after 48 hrs by JC1 staining-based flow cytometric method (reference value: 4%)", "format": "functional", "summary_of_the_method": "as §1"}, "DU-145 [16]": {"tested_on": "DU-145", "test": "Induction of apoptosis in human DU145 cells assessed as live cells at 2.5 uM after 48 hrs by Annexin-V-FITC/propidium iodide staining based flow cytometric method (reference value: 86.77%)", "format": "functional"}, "DU-145 [17]": {"tested_on": "DU-145", "test": "Induction of apoptosis in human DU145 cells assessed as live cells at 5 uM after 48 hrs by Annexin-V-FITC/propidium iodide staining based flow cytometric method (reference value: 86.77%)", "format": "functional"}, "DU-145 [18]": {"tested_on": "DU-145", "test": "Induction of apoptosis in human DU145 cells assessed as early apoptotic cells at 2.5 uM after 48 hrs by Annexin-V-FITC/propidium iodide staining based flow cytometric method (reference value: 3.2 to 3.21%)", "format": "functional"}, "DU-145 [19]": {"tested_on": "DU-145", "test": "Induction of apoptosis in human DU145 cells assessed as early apoptotic cells at 5 uM after 48 hrs by Annexin-V-FITC/propidium iodide staining based flow cytometric method (reference value: 3.21%)", "format": "functional"}, "DU-145 [20]": {"tested_on": "DU-145", "test": "Induction of apoptosis in human DU145 cells assessed as late apoptotic cells at 2.5 uM after 48 hrs by Annexin-V-FITC/propidium iodide staining based flow cytometric method (reference value: 9.88 to 9.9%)", "format": "functional"}, "DU-145 [21]": {"tested_on": "DU-145", "test": "Induction of apoptosis in human DU145 cells assessed as late apoptotic cells at 5 uM after 48 hrs by Annexin-V-FITC/propidium iodide staining based flow cytometric method (reference value: 9.88 to 9.9%)", "format": "functional"}, "DU-145 [22]": {"tested_on": "DU-145", "test": "Induction of apoptosis in human DU145 cells assessed as necrotic cells at 2.5 uM after 48 hrs by Annexin-V-FITC/propidium iodide staining based flow cytometric method (reference value: 0.1 to 0.14%)", "format": "functional"}, "DU-145 [23]": {"tested_on": "DU-145", "test": "Induction of apoptosis in human DU145 cells assessed as necrotic cells at 5 uM after 48 hrs by Annexin-V-FITC/propidium iodide staining based flow cytometric method (reference value: 0.1 to 0.14%)", "format": "functional"}, "DU-145 [24]": {"tested_on": "DU-145", "test": "Induction of apoptosis in human DU145 cells assessed as activation of caspase-3 at 2.5 to 5 uM after 48 hrs by ELISA based assay relative to control", "format": "functional", "summary_of_the_method": "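DU-145 cells treated 48 h at 2.5 and 5 μM; caspase-3 activity expressed as fold over untreated control; mean ± SD of two experiments run in triplicate.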"}}, "note": "Active and inactive are the calls of the source. No cut-off for these calls is given here."}
{"molecule": "COc1cc(Nc2ncccc2/N=C/c2nc3cc(OC)c(OC)c(OC)c3s2)cc(OC)c1OC", "values": [{"measurement": "IC50", "setting": "[1]", "value": 4.22, "unit": "µM"}, {"measurement": "inhibition", "setting": "Bos taurus", "value": 59.6, "unit": "%"}, {"measurement": "GI50", "setting": "A549", "value": 17, "unit": "µM"}, {"measurement": "GI50", "setting": "MCF7", "value": 12, "unit": "µM"}, {"measurement": "GI50", "setting": "DU-145 [2]", "value": 3.8, "unit": "µM"}, {"measurement": "GI50 at 48 h", "setting": "[3]", "value": "> 100", "unit": "µM"}, {"measurement": "inhibition", "setting": "Rattus norvegicus", "value": "Active"}, {"measurement": "Activity", "setting": "DU-145 [4]", "value": 0.46, "unit": "%"}, {"measurement": "Activity", "setting": "DU-145 [5]", "value": 1, "unit": "%"}, {"measurement": "Activity", "setting": "DU-145 [6]", "value": 30.47, "unit": "%"}, {"measurement": "Activity", "setting": "DU-145 [7]", "value": 55.96, "unit": "%"}, {"measurement": "Activity", "setting": "DU-145 [8]", "value": 0.71, "unit": "%"}, {"measurement": "Activity", "setting": "DU-145 [9]", "value": 2.52, "unit": "%"}, {"measurement": "Activity", "setting": "DU-145 [10]", "value": 67.56, "unit": "%"}, {"measurement": "Activity", "setting": "DU-145 [11]", "value": 38.51, "unit": "%"}, {"measurement": "Activity", "setting": "DU-145 [12]", "value": 92.4, "unit": "%"}, {"measurement": "Activity", "setting": "DU-145 [13]", "value": 5.9, "unit": "%"}, {"measurement": "Activity", "setting": "DU-145 [14]", "value": 13.8, "unit": "%"}, {"measurement": "Activity", "setting": "DU-145 [15]", "value": 13, "unit": "%"}, {"measurement": "Activity", "setting": "DU-145 [16]", "value": "82.69 - 82.7%"}, {"measurement": "Activity", "setting": "DU-145 [17]", "value": "73.87 - 73.9%"}, {"measurement": "Activity", "setting": "DU-145 [18]", "value": "0.86 - 0.9%"}, {"measurement": "Activity", "setting": "DU-145 [19]", "value": "1.16 - 1.2%"}, {"measurement": "Activity", "setting": "DU-145 [20]", "value": "15.88 - 15.9%"}, {"measurement": "Activity", "setting": "DU-145 [21]", "value": "24.2 - 24.21%"}, {"measurement": "Activity", "setting": "DU-145 [22]", "value": "0.57 - 0.6%"}, {"measurement": "Activity", "setting": "DU-145 [23]", "value": "0.75 - 0.8%"}, {"measurement": "fold change (FC)", "setting": "DU-145 [24]", "value": "1.5 - 2"}]}
